Experimental data: paper PMC3995353 (Biopolymers, 2014)

Tested on: Chinese Hamster Ovary (CHO) cells
Experiment: Cytotoxicity, MTT assay in CHO cells
Type: cell-based
Conditions: 5 μM, 48 hours
Procedure, shortened: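 CHO cells seeded in 96-well plates, test compound added at concentrations up to 20 μM, then 48 h at 37°C, 5% CO2, humidified (cells adhere during incubation). MTT (50 μg/well) added for 6 h. Formazan dissolved in acidified isopropanol (90% isopropanol:10% Triton X-100:0.4% HCl), OD read at 550 nm as relative viability. Mean ± standard error, ≥3 experiments.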

Q: For Melittin, which “cell viability (positive control)” value is on record?
A: complete loss of cell viability
